CAL PDZ FP-1 = blocks peptide binding to the human CAL PDZ domain | hit rate 0.92% among 300,000 | purified CAL PDZ, TMR-peptide fluorescence polarization, 1 h | inhibition, % at 24.9 µM | AID 602252 | Q9HD26;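 active = mean inhibition of at least 30% with at least half of replicates also reaching 30%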
ARNT TACC3 PPI = ARNT/TACC3 interaction disruption. hit rate 0.66% among 390,000. Q9Y6A5. inhibition, % at 9.99 µM. AlphaScreen His-ARNT PAS-B/GST-TACC3 binding, luminescence; TACC3 fragment carries E629A point mutation. AID 623870;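 active = mean inhibition of replicates at least 50% and at least half of replicates each reaching 50%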
CAL PDZ FP-2 = human CAL PDZ-peptide interaction inhibition; hit rate 0.02% among 330,000; AID 504414; inhibition, % at 20 µM; purified CAL PDZ, TMR-peptide fluorescence polarization, 1 h;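 active = highest replicate inhibition of at least 40%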
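material = purified tagged CAL PDZ domain construct (CerCALP) | buffer or medium = sodium phosphate/NaCl buffer pH 7.4 with TCEP, IgG, Thesit | reagent = TMR-labelled reporter peptide T*-PRC34 bound in PDZ groove | incubation = 1 h room-temperature incubation prior to read | measured by = fluorescence polarization (mP) | evaluation = percent inhibition from loss of millipolarization | control set = unlabelled peptide and DMSO controls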
miR-122 sensor = miR-122 inhibition in Huh7 cells | Huh7 miR-122 Renilla luciferase sensor, 48 h; neutral wells = 0, positive control = 100 | activation (reporter increase), % at 12.5 µM | hit rate 0.3% among 340,000 | AID 602342;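 active = mean replicate activation score at least 90 and every replicate individually at or above 90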;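 also: higher luciferase means less miR-122 activity so hits act as miR-122 inhibitors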
SR-BI DiI inh = mouse SR-BI HDL lipid transfer inhibition | ldlA[mSR-BI] CHO cells, DiI-HDL uptake fluorescence, 3 h | inhibition, % at 12.5 µM | hit rate 0.96% among 320,000;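 active = mean replicate inhibition of at least 70% and a set share of replicates each scoring 70 or more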
Target sequence (Q61009 whole entry, looked up): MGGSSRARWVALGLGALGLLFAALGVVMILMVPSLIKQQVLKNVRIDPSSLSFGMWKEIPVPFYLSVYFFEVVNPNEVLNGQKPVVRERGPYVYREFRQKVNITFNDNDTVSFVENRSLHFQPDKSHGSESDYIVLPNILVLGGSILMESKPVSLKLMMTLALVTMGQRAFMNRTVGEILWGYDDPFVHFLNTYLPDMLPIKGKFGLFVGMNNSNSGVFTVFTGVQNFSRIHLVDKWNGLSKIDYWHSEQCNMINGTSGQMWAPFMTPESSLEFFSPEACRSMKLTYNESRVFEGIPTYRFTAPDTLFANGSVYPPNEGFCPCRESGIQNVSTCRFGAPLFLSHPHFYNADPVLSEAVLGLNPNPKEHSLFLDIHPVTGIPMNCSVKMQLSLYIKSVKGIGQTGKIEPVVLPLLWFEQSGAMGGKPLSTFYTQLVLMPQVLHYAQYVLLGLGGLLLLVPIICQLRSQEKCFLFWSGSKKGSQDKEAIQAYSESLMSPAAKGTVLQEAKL
SR-BI DiI-HDL act = enhances SR-BI lipid uptake from DiI-HDL | CHO ldlA[mSR-BI] cells, DiI-HDL uptake fluorescence, 3 h; 100 = double the neutral-control signal | activation, % at 12.5 µM | hit rate 0.096% among 320,000 | AID 504775;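 active = mean replicate activation of at least 60% and every replicate at or above 60%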
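System: CHO ldlA[mSR-BI] cells / Medium: HEPES-buffered (25 mM, pH 7.4) F12 plus 0.5% BSA / Probe or stimulus: labelled HDL, 10 µg/mL / Doses: single compound concentration, delivered by pin transfer / Schedule: 3 h, 37 °C / Measured by: DiI fluorescence, bottom read / Measure: cell-associated DiI fluorescence as measure of HDL uptake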
Numbers stand for hits. Sampled rows, rich in hits. Any-hit rate of the full collection: about 2.1%.

COCC(=O)Nc1ccc2c(c1)C(=O)N(C)C[C@@H](OC)[C@H](C)CN(Cc1ccccn1)[C@H](C)CO2 was read as ARNT TACC3 PPI inactive.
`C[C@@H]1CN([C@@H](C)CO)C(=O)Cc2cc(NS(C)(=O)=O)ccc2O[C@H]1CN(C)S(=O)(=O)c1ccccc1` gave ARNT TACC3 PPI inactive and miR-122 sensor inactive.
Screening Cc1cc2ccc3ccccc3c2cc1CN(C)C returned ARNT TACC3 PPI inactive, CAL PDZ FP-2 inactive, miR-122 sensor inactive, SR-BI DiI inh inactive and SR-BI DiI-HDL act inactive.
For C=CC(C)(C)c1c(O)c(CC=C(C)C)c(O)c2c(=O)c3ccc(O)c(O)c3oc12 the results were CAL PDZ FP-1 inactive, CAL PDZ FP-2 inactive, miR-122 sensor inactive, SR-BI DiI inh 123 and SR-BI DiI-HDL act inactive.
For O=[N+]([O-])c1cc(Br)c(Nc2ccccc2)c([N+](=O)[O-])c1 the results were CAL PDZ FP-1 inactive, ARNT TACC3 PPI inactive, CAL PDZ FP-2 inactive, SR-BI DiI inh inactive and SR-BI DiI-HDL act inactive.
Screening S=C(NCc1cccs1)Nc1cccc(Cl)c1 returned ARNT TACC3 PPI inactive, CAL PDZ FP-2 inactive, miR-122 sensor 220, SR-BI DiI inh inactive and SR-BI DiI-HDL act inactive.
For Cn1c(=O)cc(OCCCC(=O)NCc2ccccn2)c2ccccc21 the results were CAL PDZ FP-1 inactive, ARNT TACC3 PPI inactive, CAL PDZ FP-2 inactive, miR-122 sensor inactive, SR-BI DiI inh inactive and SR-BI DiI-HDL act inactive.
COCCN(C(=O)CSc1nnc(-c2ccccc2F)n1C)c1c(N)n(Cc2ccccc2)c(=O)[nH]c1=O was read as CAL PDZ FP-1 45, ARNT TACC3 PPI inactive, CAL PDZ FP-2 inactive, miR-122 sensor inactive, SR-BI DiI inh inactive and SR-BI DiI-HDL act inactive.
`COC(=O)c1cc(OC)c(OC)cc1NC(=O)CN1C(=O)c2ccccc2C1=O` gave CAL PDZ FP-1 inactive, ARNT TACC3 PPI inactive, CAL PDZ FP-2 inactive, miR-122 sensor inactive, SR-BI DiI inh inactive and SR-BI DiI-HDL act inactive.
COCCn1c(SCC(=O)NCc2ccc3c(c2)OCO3)nnc1C(C)C was read as CAL PDZ FP-1 inactive, ARNT TACC3 PPI inactive, CAL PDZ FP-2 inactive, miR-122 sensor inactive, SR-BI DiI inh inactive and SR-BI DiI-HDL act inactive.
`O=C(c1ccccc1F)N(Cc1ccc2c(c1)OCO2)Cc1cc2cc3c(cc2n2nnnc12)OCO3` gave CAL PDZ FP-1 inactive, ARNT TACC3 PPI inactive, CAL PDZ FP-2 inactive, miR-122 sensor inactive and SR-BI DiI inh 72.
CC1=[N+](C)c2ccc3ccccc3c2C1(C)C was read as CAL PDZ FP-1 inactive, ARNT TACC3 PPI inactive, CAL PDZ FP-2 inactive, SR-BI DiI inh inactive and SR-BI DiI-HDL act 223.
Screening Cc1ccc(-c2nnn(CC(=O)N(Cc3ccc(F)cc3)C(C(=O)NC3CCCC3)c3ccncc3)n2)o1 (stereo not drawn) returned CAL PDZ FP-1 inactive, ARNT TACC3 PPI inactive, CAL PDZ FP-2 inactive, miR-122 sensor inactive, SR-BI DiI inh inactive and SR-BI DiI-HDL act inactive.
For CN1C(=O)c2cc(NC(=O)c3ccc(F)cc3)ccc2OC[C@@H]2O[C@@H](CC(=O)NC3CCC3)CC[C@H]21 the results were ARNT TACC3 PPI inactive and miR-122 sensor inactive.
`CC(=NNc1nc2ccccc2s1)c1ncccn1` gave CAL PDZ FP-1 inactive, ARNT TACC3 PPI 63, CAL PDZ FP-2 inactive, SR-BI DiI inh inactive and SR-BI DiI-HDL act inactive.
For C[C@@H]1CN([C@@H](C)CO)S(=O)(=O)c2ccc(C#CC3CC3)cc2O[C@@H]1CN(C)C(=O)c1ccccn1 the results were ARNT TACC3 PPI inactive and miR-122 sensor inactive.
CN(C)C(=O)c1ccc(Nc2nnc(-c3ccc(O)cc3)c3ccccc23)cc1 was read as CAL PDZ FP-1 inactive, ARNT TACC3 PPI inactive, CAL PDZ FP-2 inactive, SR-BI DiI inh inactive and SR-BI DiI-HDL act inactive.
O=C1NC(=O)/C(=C\c2cn(Cc3ccccc3F)c3ccccc23)N1 was read as CAL PDZ FP-1 59, ARNT TACC3 PPI inactive, CAL PDZ FP-2 inactive, miR-122 sensor inactive, SR-BI DiI inh inactive and SR-BI DiI-HDL act inactive.
CCn1c(SCC(=O)N2CCCC2=O)nnc1-c1cccs1 was read as CAL PDZ FP-1 inactive, CAL PDZ FP-2 inactive, miR-122 sensor inactive, SR-BI DiI inh inactive and SR-BI DiI-HDL act 96.4.
`COc1cccc(C(=O)Nc2ccc3c(c2)C(=O)N(C)C[C@H](OC)[C@H](C)CN(CCc2ccccc2)[C@H](C)CO3)c1` gave ARNT TACC3 PPI inactive.
Screening CCN(CC)c1ccc(NC(=O)c2ccccn2)cc1S(=O)(=O)Nc1ccccc1OC returned CAL PDZ FP-1 inactive, ARNT TACC3 PPI inactive, CAL PDZ FP-2 inactive, miR-122 sensor 125, SR-BI DiI inh inactive and SR-BI DiI-HDL act inactive.
CCOc1ccc(/C=C/C(=O)N(CC)CC(=O)Nc2ccc3c(c2)OCCO3)cc1OCC was read as CAL PDZ FP-1 inactive, ARNT TACC3 PPI inactive, CAL PDZ FP-2 inactive, miR-122 sensor inactive, SR-BI DiI inh 74.4 and SR-BI DiI-HDL act inactive.
`Nc1cc(=O)[nH]c(SCC(=O)N2N=C(c3ccc4ccccc4c3)CC2c2ccccc2)n1` (stereo not drawn) gave CAL PDZ FP-1 32, ARNT TACC3 PPI inactive, CAL PDZ FP-2 inactive, miR-122 sensor inactive, SR-BI DiI inh inactive and SR-BI DiI-HDL act inactive.
`C[C@H](CO)N1C[C@H](C)[C@H](CN(C)Cc2ccc(C(F)(F)F)cc2)OCCCC[C@H](C)Oc2ccc(NS(=O)(=O)c3cn(C)cn3)cc2C1=O` gave ARNT TACC3 PPI inactive and miR-122 sensor inactive.
`COC(=O)c1c(-c2ccsc2)sc2ccc(-c3cc(OC)c(OC)c(OC)c3)cc12` gave CAL PDZ FP-1 inactive, ARNT TACC3 PPI inactive, CAL PDZ FP-2 inactive, SR-BI DiI inh 75 and SR-BI DiI-HDL act inactive.
`NNC(=O)c1oc2nc(-c3ccc(Cl)cc3)cc(-c3ccccc3)c2c1N` gave CAL PDZ FP-1 inactive, ARNT TACC3 PPI inactive, CAL PDZ FP-2 inactive, miR-122 sensor inactive, SR-BI DiI inh 106.1 and SR-BI DiI-HDL act inactive.
For Cc1cccc(C(=O)N2CCc3cc(-c4nc(NC(=O)CN5CCCC5)sc4C)ccc32)c1 the results were ARNT TACC3 PPI inactive and CAL PDZ FP-2 inactive.
For O=C(NCCCn1ccnc1)C(=O)NCC1OCCN1S(=O)(=O)c1ccc2c(c1)OCCO2 (stereo not drawn) the results were CAL PDZ FP-1 inactive, ARNT TACC3 PPI 64 and CAL PDZ FP-2 inactive.
`O=C(Nc1ccccc1)N[C@H](Cc1ccccc1)Cn1cc(CN2C(=O)COC[C@H]2c2ccccc2)nn1` gave ARNT TACC3 PPI inactive.
CCOc1ccc(NC(=O)CC2C(=O)N(c3cccc(OC)c3)C(=O)N2CCOC)cc1 (stereo not drawn) was read as CAL PDZ FP-1 59, ARNT TACC3 PPI inactive, CAL PDZ FP-2 inactive, miR-122 sensor inactive, SR-BI DiI inh inactive and SR-BI DiI-HDL act inactive.

Screening results from PubChem BioAssay.
